Assay results from ChEMBL document CHEMBL1208778, “Synthesis and anti-cancer activity of chalcone linked imidazolones” (2010).

Experiments:
Type in all cases: functional
[1] = Growth inhibition of human RPMI8266 cells
Outline: (§1)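 Five-dose testing was run within the NCI (Bethesda) in vitro Anticancer Screen Program on a panel of 53 human tumour cell lines from nine cancer types. Growth inhibition is reported as GI50.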

[2] = test system: K562; assay: Growth inhibition of human K562 cells; outline: as §1
[3] = test system: A549; assay: Growth inhibition of human A549 cells; outline: as §1
[4] = test system: EKVX; assay: Growth inhibition of human EKVX cells; outline: as §1
[5] = test system: HOP-62; assay: Growth inhibition of human HOP62 cells; outline: as §1
[6] = test system: HOP-92; assay: Growth inhibition of human HOP92 cells; outline: as §1
[7] = test system: NCI-H226; assay: Growth inhibition of human NCI-H226 cells; outline: as §1
[8] = test system: NCI-H23; assay: Growth inhibition of human NCI-H23 cells; outline: as §1
[9] = test system: NCI-H322M; assay: Growth inhibition of human NCI-H322M cells; outline: as §1
[10] = test system: NCI-H460; assay: Growth inhibition of human NCI-H460 cells; outline: as §1
[11] = test system: NCI-H522; assay: Growth inhibition of human NCI-H522 cells; outline: as §1
[12] = test system: COLO 205; assay: Growth inhibition of human COLO205 cells; outline: as §1
[13] = test system: HCC 2998; assay: Growth inhibition of human HCC2998 cells; outline: as §1
[14] = test system: HCT-116; assay: Growth inhibition of human HCT116 cells; outline: as §1
[15] = test system: HCT-15; assay: Growth inhibition of human HCT15 cells; outline: as §1
[16] = test system: HT-29; assay: Growth inhibition of human HT-29 cells; outline: as §1
[17] = test system: KM12; assay: Growth inhibition of human KM12 cells; outline: as §1
[18] = test system: SW-620; assay: Growth inhibition of human SW620 cells
Outline: (§2)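 Compounds that passed a preliminary screen were tested at five doses in the NCI (Bethesda) in vitro Anticancer Screen Program against a 53-line human tumour panel spanning leukemia, lung, colon, CNS, melanoma, ovarian, renal, prostate and breast. Growth inhibition is reported as GI50.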

[19] = test system: SF-268; assay: Growth inhibition of human SF268 cells; outline: as §1
[20] = test system: SF-295; assay: Growth inhibition of human SF295 cells; outline: as §1
[21] = test system: SF-539; assay: Growth inhibition of human SF539 cells; outline: as §1
[22] = test system: SNB-19; assay: Growth inhibition of human SNB19 cells; outline: as §2
[23] = test system: SNB-75; assay: Growth inhibition of human SNB75 cells; outline: as §2
[24] = test system: U-251; assay: Growth inhibition of human U251 cells; outline: as §2
[25] = test system: A498; assay: Growth inhibition of human A498 cells; outline: as §1
[26] = test system: 786-0; assay: Growth inhibition of human 786-0 cells; outline: as §1
[27] = test system: ACHN; assay: Growth inhibition of human ACHN cells; outline: as §1
[28] = test system: CAKI-1; assay: Growth inhibition of human Caki1 cells; outline: as §1
[29] = test system: RXF 393; assay: Growth inhibition of human RXF393 cells; outline: as §1
[30] = test system: SN12C; assay: Growth inhibition of human SN12C cells; outline: as §2
[31] = test system: TK-10; assay: Growth inhibition of human TK10 cells; outline: as §2
[32] = test system: UO-31; assay: Growth inhibition of human UO31 cells; outline: as §2
[33] = test system: PC-3; assay: Growth inhibition of human PC3 cells; outline: as §1
[34] = test system: OVCAR-3; assay: Growth inhibition of human OVCAR-3 cells; outline: as §1
[35] = test system: OVCAR-4; assay: Growth inhibition of human OVCAR4 cells; outline: as §1
[36] = test system: OVCAR-5; assay: Growth inhibition of human OVCAR5 cells; outline: as §1
[37] = test system: OVCAR-8; assay: Growth inhibition of human OVCAR8 cells; outline: as §1
[38] = test system: NCI/ADR-RES; assay: Growth inhibition of human NCI/ADR-RES cells; outline: as §1
[39] = test system: SK-OV-3; assay: Growth inhibition of human SKOV3 cells; outline: as §2
[40] = test system: MCF7; assay: Growth inhibition of human MCF7 cells; outline: as §1
[41] = test system: MDA-MB-231; assay: Growth inhibition of human MDA-MB-231 cells; outline: as §1
[42] = Growth inhibition of human Hs 578T cells; outline: as §1
[43] = test system: BT-549; assay: Growth inhibition of human BT549 cells; outline: as §1
[44] = test system: T47D; assay: Growth inhibition of human T47D cells; outline: as §2
[45] = test system: LOX IMVI; assay: Growth inhibition of human LOXIMVI cells; outline: as §1
[46] = test system: Malme-3M; assay: Growth inhibition of human MALME-3M cells; outline: as §1
[47] = test system: M14; assay: Growth inhibition of human M14 cells; outline: as §1
[48] = test system: MDA-MB-435; assay: Growth inhibition of human MDA-MB-435 cells; outline: as §1
[49] = test system: SK-MEL-2; assay: Growth inhibition of human SK-MEL-2 cells; outline: as §1
[50] = test system: SK-MEL-28; assay: Growth inhibition of human SK-MEL-28 cells; outline: as §1
[51] = test system: SK-MEL-5; assay: Growth inhibition of human SK-MEL-5 cells; outline: as §1
[52] = test system: UACC-257; assay: Growth inhibition of human UACC257 cells; outline: as §2
[53] = test system: UACC-62; assay: Growth inhibition of human UACC62 cells; outline: as §2
[54] = test system: MCF7; assay: Cell cycle arrest in human MCF7 cells assessed as accumulation at G0 phase at 10 uM after 24 hrs by FACS analysis
Outline: (§3)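 MCF-7 breast carcinoma cells were exposed to 10 µM test compound for 24 h, with DMSO as the vehicle control. Cell-cycle distribution was read by FACS as the percentage of cells in G0, G1, S and G2/M.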

[55] = test system: MCF7; assay: Cell cycle arrest in human MCF7 cells assessed as accumulation at G1 phase at 10 uM after 24 hrs by FACS analysis; outline: as §3
[56] = test system: MCF7; assay: Cell cycle arrest in human MCF7 cells assessed as accumulation at S phase at 10 uM after 24 hrs by FACS analysis; outline: as §3
[57] = test system: MCF7; assay: Cell cycle arrest in human MCF7 cells assessed as accumulation at G2/M phase at 10 uM after 24 hrs by FACS analysis; outline: as §3
[58] = test system: MCF7; assay: Cell cycle arrest in human MCF7 cells assessed as accumulation at G0 phase at 30 uM after 24 hrs by FACS analysis
Outline: (§4)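 MCF-7 cells were treated at 30 µM for 24 h alongside a DMSO control. Fractions in G0, G1, S and G2/M phases were measured by FACS, and values are means of three experiments.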

[59] = test system: MCF7; assay: Cell cycle arrest in human MCF7 cells assessed as accumulation at G1 phase at 30 uM after 24 hrs by FACS analysis; outline: as §4
[60] = test system: MCF7; assay: Cell cycle arrest in human MCF7 cells assessed as accumulation at S phase at 30 uM after 24 hrs by FACS analysis; outline: as §4
[61] = test system: MCF7; assay: Cell cycle arrest in human MCF7 cells assessed as accumulation at G2/M phase at 30 uM after 24 hrs by FACS analysis; outline: as §4

Compound `COc1cc(/C=C/C(=O)c2cccc(-n3cc(-c4ccccc4)[nH]c3=O)c2)cc(OC)c1OC` has a GI50 [1] of 620 nM, a GI50 [2] of 500 nM and a GI50 [3] of 4030 nM. The GI50 [4] was 2300 nM, the GI50 [5] was 4120 nM and the GI50 [6] was 10800 nM. It also gave a GI50 [7] of 14600 nM, a GI50 [8] of 1430 nM and a GI50 [9] of 2020 nM. The GI50 [10] was 1400 nM, the GI50 [11] was 950 nM and the GI50 [12] was 1510 nM. For the same compound, the GI50 [13] was 1260 nM, the GI50 [14] was 330 nM and the GI50 [15] was 1130 nM. For the same compound, the GI50 [16] was 660 nM, the GI50 [17] was 1370 nM and the GI50 [18] was 390 nM. The GI50 [19] was 1920 nM, the GI50 [20] was 1900 nM and the GI50 [21] was 1680 nM. It also gave a GI50 [22] of 2350 nM, a GI50 [23] of 4470 nM and a GI50 [24] of 630 nM. For the same compound, the GI50 [25] was 2650 nM, the GI50 [26] was 1380 nM and the GI50 [27] was 1600 nM. For the same compound, the GI50 [28] was 1750 nM, the GI50 [29] was 1710 nM and the GI50 [30] was 2090 nM. For the same compound, the GI50 [31] was 3020 nM, the GI50 [32] was 1510 nM and the GI50 [33] was 3260 nM. The GI50 [34] was 1230 nM, the GI50 [35] was 1880 nM and the GI50 [36] was 1880 nM. The GI50 [37] was 1620 nM, the GI50 [38] was 1100 nM and the GI50 [39] was 3270 nM. It also gave a GI50 [40] of 310 nM, a GI50 [41] of 2170 nM and a GI50 [42] of 3410 nM. The GI50 [43] was 1930 nM, the GI50 [44] was 2190 nM and the GI50 [45] was 480 nM. For the same compound, the GI50 [46] was 1310 nM, the GI50 [47] was 1350 nM and the GI50 [48] was 1200 nM. For the same compound, the GI50 [49] was 2060 nM, the GI50 [50] was 1740 nM and the GI50 [51] was 1400 nM. For the same compound, the GI50 [52] was 1520 nM, the GI50 [53] was 1520 nM and the Activity [54] was 8.19%. The Activity [55] was 54.85%, the Activity [56] was 17.5% and the Activity [57] was 19.46%. The Activity [58] was 52.34%, the Activity [59] was 39.08% and the Activity [60] was 5.6%. For the same compound, the Activity [61] was 3.02%.
